High-throughput results as filed in PubChem BioAssay.
A selection: hits, their analogues and other compounds. The true share with any hit is near 1.8%.
Rev-erbA mod: Rev-erb alpha (human) modulation | 0.79% of 370,000 active | activity, % at 10 µM | P20393 | Rev-erbα–FITC-DNA binding, fluorescence polarization, 90 min;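 active = activity above about 14%, limit read from the data; passing the limit was not always enough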
PG9 binder: binds the HIV-1 gp120 antibody PG9. 0.43% of 360,000 active. inhibition, % at 6.7 µM. TR-FRET gp120-PG9 antibody binding; in the data active = inhibition above about 8.5%
NR2E3 ag-1: agonists of human nuclear receptor NR2E3; Q9Y5X4; GST-NR2E3/biotin-RetCOR TR-FRET, 1536-well; inhibition of corepressor binding, % at 4.78 µM; 0.12% of 320,000 active; AID 2300;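 active = percent inhibition above the cutoff of mean plus 3 SD of all tested compounds, set per screening campaign, cut at about 20% in these data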
Target sequence (Q9Y5X4 whole entry, looked up): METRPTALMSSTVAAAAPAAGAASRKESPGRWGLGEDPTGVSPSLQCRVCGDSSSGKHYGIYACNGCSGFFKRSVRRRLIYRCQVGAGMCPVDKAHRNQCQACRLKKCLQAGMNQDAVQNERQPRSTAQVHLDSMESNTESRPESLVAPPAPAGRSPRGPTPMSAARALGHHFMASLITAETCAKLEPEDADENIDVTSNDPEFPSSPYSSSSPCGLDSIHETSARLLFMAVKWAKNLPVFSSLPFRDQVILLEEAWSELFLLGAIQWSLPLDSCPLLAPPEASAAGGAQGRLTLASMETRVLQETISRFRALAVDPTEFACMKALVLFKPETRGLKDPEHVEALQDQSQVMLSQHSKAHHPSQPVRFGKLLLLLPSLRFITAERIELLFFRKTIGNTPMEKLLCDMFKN
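System: GST-NR2E3 and biotin-RetCOR proteins; probe or stimulus: 7 nM biotin-RetCOR; doses: compound at 4.8 µM, single dose; schedule: Compound–protein incubation for 5 h at 4 °C; detection: time-resolved FRET; read-out: percent inhibition; controls: biotin wells as high control, 0.6% DMSO wells as low control; format: 1536-well plates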
GalR3 antag: blocks the human galanin receptor 3; O60755; HEK293 GalR3-CNG cAMP membrane potential fluorescence; galR3 body fused to GalR1 C-terminus; inhibition, % at 3 µM; 0.44% of 360,000 active;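 active = inhibition above the screen-wide average plus 3 SD, cut at about 13% in these data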;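 also: forskolin and galanin both at EC90 stimulate the cells; cAMP rise reported by CNG channel membrane potential dye signal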
Target sequence (O60755 1-299 limits assumed): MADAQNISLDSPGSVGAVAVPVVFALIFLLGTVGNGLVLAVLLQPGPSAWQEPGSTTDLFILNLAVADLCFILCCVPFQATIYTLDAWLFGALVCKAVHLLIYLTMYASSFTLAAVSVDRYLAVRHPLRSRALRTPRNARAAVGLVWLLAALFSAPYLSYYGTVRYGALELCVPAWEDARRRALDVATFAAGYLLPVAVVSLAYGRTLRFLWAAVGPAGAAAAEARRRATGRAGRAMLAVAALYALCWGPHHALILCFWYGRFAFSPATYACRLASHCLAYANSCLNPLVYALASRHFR
NR2E3 ag-2: human photoreceptor-specific nuclear receptor agonism | inhibition of corepressor binding, % at 3.98 µM | Q9Y5X4 | CHO-S Gal4-NCOR/VP16-NR2E3 two-hybrid, luciferase | 0.35% of 360,000 active;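 active = inhibition above the mean of all tested compounds plus 3 SD, cut at about 70% in these data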;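 also: higher means lower luciferase signal from less NR2E3 corepressor binding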
NR2E3 ag confirm: confirmation of human NR2E3 agonists; inhibition, % at 3.98 µM; shares compounds with NR2E3 ag-2; CHO-S mammalian two-hybrid NR2E3-NCOR, luciferase luminescence; 51% of 2,300 active;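 active = average inhibition above a cutoff equal to the mean inhibition of all tested compounds plus one SD, cut at about 70% in these data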
VP16 counter: GAL4-VP16 reporter inhibition in NR2E3 agonist counterscreen. inhibition, % at 3.98 µM. shares compounds with NR2E3 ag-2. CHO-S GAL4-VP16 luciferase reporter, luminescence. 29% of 2,300 active;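 active = mean inhibition above a cutoff equal to the average over all tested compounds plus one standard deviation, cut at about 70% in these data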;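 also: luciferase from a UAS reporter driven by GAL4-VP16 transactivation; higher means less reporter light so more repression of VP16 activity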
Each line names hits and unclear results; the compound was inactive in the other large screens (follow-up assays come after a bar, where shown).

COC(=O)[C@]12C[C@H](CC(=O)N3CCCCC3)C(=O)N(Cc3ccco3)C1=C[C@H](C(C)(C)C)O[C@@H]2C	none (no result: PG9 binder, NR2E3 ag-1, GalR3 antag, NR2E3 ag-2)
CCCNC(=O)CCCCn1c(=S)[nH]c2c([nH]c3ccc(OC)cc32)c1=O	none
CS(=O)(=O)N1CCc2cc(S(=O)(=O)Nc3ccc4c(c3)OCCO4)ccc21	none | NR2E3 ag confirm inactive | VP16 counter inactive
Cc1nn(C(C)(C)C)c(C)c1/C=N/OC(=O)Nc1ccc(Cl)cc1	NR2E3 ag-2 97 | NR2E3 ag confirm inactive | VP16 counter 91
CCn1cc(CCC(=O)Nc2ccc(Oc3cccnc3)cc2)c2ccccc21	none (no result: NR2E3 ag-1, NR2E3 ag-2)
Cn1c(=O)c2c(ncn2CC(COCc2ccc(Cl)cc2)OCc2ccc(Cl)cc2)n(C)c1=O (centres undefined)	none
COc1ccc(N2CCN(S(=O)(=O)c3ccc4c(c3)NC(=O)C(C)S4)CC2)cc1 (centres undefined)	none | NR2E3 ag confirm inactive | VP16 counter inactive
CC(NC(=O)/C(C#N)=C/c1ccc([N+](=O)[O-])o1)c1ccccc1 (centres undefined)	none
CCCCOC(=O)c1[nH]c2c(c1C)C(=O)CC(c1cc(OC)c(OC)c(OC)c1)C2 (centres undefined)	NR2E3 ag-2 89 | NR2E3 ag confirm 84 | VP16 counter inactive
CCOC(=O)CC[C@@H]1CC[C@]2(CCCN(C(=O)C3CCCCC3)C2)O1	none (no result: PG9 binder, NR2E3 ag-1, GalR3 antag, NR2E3 ag-2)
CCOc1ccc(N(CC(=O)Nc2c(C)n(C)n(-c3ccccc3)c2=O)S(=O)(=O)c2ccc(C)c(C)c2)cc1	none (no result: PG9 binder, NR2E3 ag-1, GalR3 antag, NR2E3 ag-2)
CCN(CC)CCCNC(=O)CC1Oc2ccccc2NC1=O (centres undefined)	none (no result: PG9 binder, NR2E3 ag-1, GalR3 antag, NR2E3 ag-2)
CC1CCCCC1Nc1ncnc2sccc12 (centres undefined)	none | NR2E3 ag confirm inactive | VP16 counter inactive
O=C(Nc1ccccc1)/C(=C\c1cccs1)NC(=O)c1ccccc1	none
C(=NN1CCCCCC1)c1ccc2ccccc2n1	NR2E3 ag-2 94.9 (no result: NR2E3 ag-1) | NR2E3 ag confirm 86.2 | VP16 counter inactive
OCCCCCNc1ncnc2ccccc12	NR2E3 ag-2 79.3 | NR2E3 ag confirm inactive | VP16 counter inactive
CN(C)CCNc1ccc2nnn3c4ccc(O)cc4c(=O)c1c23	none (no result: NR2E3 ag-1)
CCOC(=O)c1sc(=S)n(Cc2ccccc2)c1C	none
CN(C)c1ncnc2c1ncn2[C@H]1CN(Cc2ccncc2)C[C@@H](CO)O1	none (no result: NR2E3 ag-1)
O=C1NC[C@H](c2ccccc2)OC(=O)[C@@H](Cc2ccc(F)cc2)C/C=C\C[C@H]1CC(=O)N(CCO)Cc1ccccc1	none (no result: NR2E3 ag-1) | NR2E3 ag confirm inactive | VP16 counter inactive
COCc1cc(C)n(CC(=O)Nc2ccccc2OC)c(=O)c1C#N	none
C=CCN1C(=O)[C@H](CC(=O)N2CCN(C(=O)C3CC3)CC2)[C@@]2(C(=O)OCC)CCCC=C12	none (no result: PG9 binder, NR2E3 ag-1, GalR3 antag, NR2E3 ag-2)
CC1CCCN(CCCNS(=O)(=O)c2cc3c(cc2Br)CCN3C(=O)C2CC2)C1 (centres undefined)	none (no result: PG9 binder, NR2E3 ag-1, GalR3 antag, NR2E3 ag-2)
O=C(NCCc1cn2ccccc2n1)c1cc(COc2ccc3ncccc3c2)on1	none | NR2E3 ag confirm inactive | VP16 counter inactive
Cc1ccnc(NC(=S)N2CCN(c3cccc(C(F)(F)F)c3)CC2)c1	NR2E3 ag-2 84.0 | NR2E3 ag confirm 91.3 | VP16 counter inactive
CC(C)(C)NCC(=Cc1ccccc1)C(=O)c1ccccc1	NR2E3 ag-2 87.3 (no result: NR2E3 ag-1) | NR2E3 ag confirm 82.9 | VP16 counter inactive
COC(=O)[C@H]1C[C@]2(C(C=C(C)C)S(=O)(=O)c3ccccc3)c3ccccc3N[C@H]2N1 (some centres undefined)	none (no result: PG9 binder, NR2E3 ag-1, GalR3 antag, NR2E3 ag-2)
C=C(C)Cn1c(=O)c2c(nc3n2CC(C)CN3Cc2ccccc2)n(C)c1=O (centres undefined)	none | NR2E3 ag confirm inactive | VP16 counter inactive
Cc1ccc(NC(=O)C2CCN(S(=O)(=O)c3ccc4c(c3)NC(=O)C(C)S4)CC2)cc1C (centres undefined)	NR2E3 ag-2 74.0 | NR2E3 ag confirm 92.7 | VP16 counter 72.7
COc1ccc(NC(=O)CN(C)CC(=O)c2[nH]c(C)c(C(C)=O)c2C)cc1	none
Cc1ccc(NC(=O)CSc2nnnn2-c2ccc3c(c2)OCO3)cc1C	NR2E3 ag-2 90.8 | NR2E3 ag confirm 100.1 | VP16 counter inactive
CCCC[C@H]1C2CC(OC(=O)Nc3cccc(C#N)c3)C(C2)[C@H]2CCCCN21 (some centres undefined)	none (no result: PG9 binder, NR2E3 ag-1, GalR3 antag, NR2E3 ag-2)
CN(C)c1cccc(/C=C2\CC3(OC(=O)c4ccc(Cl)cc4)CCCN2C3)c1 (centres undefined)	none (no result: PG9 binder, NR2E3 ag-1, GalR3 antag, NR2E3 ag-2)
CC1=C(C#N)C(c2ccoc2)C(C(=O)OCc2ccccc2)=C(N)S1 (centres undefined)	none
Cc1ccc(C)c(N2CCN(S(=O)(=O)c3ccc4c(c3)CC(C)N4C(=O)C3CC3)CC2)c1 (centres undefined)	none
Cc1ccc(Nc2c(-c3ccccn3)nc3cccc(C)n23)cc1	NR2E3 ag-2 96.4 | NR2E3 ag confirm 97.5 | VP16 counter 83.0
CCC1(C)Cc2c(sc3nc(SCC(=O)c4ccccc4)[nH]c(=O)c23)CO1 (centres undefined)	none
COc1ccc(CNC2CCC23CCC(C)CC3)cc1 (centres undefined)	none (no result: PG9 binder, NR2E3 ag-1, GalR3 antag, NR2E3 ag-2)
O=C(COc1cccc2ccccc12)Nc1ccc(Cl)cc1C(=O)O	NR2E3 ag-2 78 | NR2E3 ag confirm 95 | VP16 counter inactive
CCOc1ccc(C(=O)Nc2cnn(Cc3ccc(Cl)c(Cl)c3)c2)cc1	none | NR2E3 ag confirm inactive | VP16 counter inactive
CCOc1cc(CCNC(=O)c2cc3ccsc3n2C)ccc1OC	none (no result: PG9 binder, NR2E3 ag-1, GalR3 antag, NR2E3 ag-2)
CCCCC1=CC2=C(c3ccco3)C(=O)C(C)(OC(=O)c3ccc(OC)cc3)C(=O)C2=CN1CCOC (centres undefined)	none
Cc1ccc(N2C(=NC(=O)c3ccccc3)SC3CS(=O)(=O)CC32)cc1 (centres undefined)	none
Cc1cccc(NC(=O)/C(=C\c2cccs2)NC(=O)c2ccccc2)c1	none (no result: Rev-erbA mod, PG9 binder, GalR3 antag) | NR2E3 ag confirm inactive | VP16 counter inactive
CC1=NN(C(N)=S)C(=O)C1N=Nc1ccccc1C (centres undefined)	NR2E3 ag-2 74 | NR2E3 ag confirm inactive | VP16 counter inactive
Clc1ccccc1-c1cnc2sc(NCc3ccc4c(c3)OCO4)nn12	none (no result: NR2E3 ag-1) | NR2E3 ag confirm inactive | VP16 counter inactive
Cc1ccc(C)c(S(=O)(=O)Nc2ccccc2C(=O)Nc2cc(C)on2)c1	none | NR2E3 ag confirm inactive | VP16 counter inactive
Cc1ccc(-c2nc(CSCC(=O)N3CCN(c4ccccn4)CC3)c(C)o2)cc1	NR2E3 ag-2 82.8 | NR2E3 ag confirm 87.3 | VP16 counter 76.4
